Legend:
Staphylococcus aureus [1] = test: Minimum inhibitory concentration of salt was tested against Staphylococcus aureus aureus at 0.1 M NaH2PO4 adjusted to pH 7.0; type: functional
In short: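 Bacteria grown 18-20 h at 37 °C in tryptose phosphate broth, adjusted to OD650 0.01, then diluted into double-strength medium to about 2 × 10^5 viable organisms/mL. Compound in 0.1 M NaH2PO4 pH 7.0 was serially twofold diluted into sterile water and added 1:1 to the cultures. MIC read after 18-20 h at 37 °C, with viability, sterility and buffer controls.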

Streptococcus pyogenes [2] = test: Sterilization time for contact germicidal efficiency (CGE) of salt was tested against at Streptococcus pyogenes at pH 6.0, concentration 1007 ppm; type: functional, organism-based
Staphylococcus aureus [3] = test: Sterilization time for contact germicidal efficiency (CGE) of salt was tested against Staphylococcus aureus at pH 7.0, concentration 1031 ppm; type: functional, organism-based
Staphylococcus aureus [4] = test: Sterilization time for contact germicidal efficiency (CGE) of salt was tested against at Staphylococcus aureus at pH 7.0, concentration 1031 ppm; type: functional, organism-based
Streptococcus pyogenes [5] = test: Sterilization time for contact germicidal efficiency (CGE) of salt was tested against at Streptococcus pyogenes at pH 7.0, concentration 1031 ppm; type: functional, organism-based
Streptococcus pyogenes [6] = test: Sterilization time for contact germicidal efficiency (CGE) of salt was tested against at Streptococcus pyogenes at pH 8.0, concentration 1042 ppm; type: functional, organism-based
Staphylococcus aureus [7] = test: Sterilization time for contact germicidal efficiency (CGE) of salt was tested against at Staphylococcus aureus at pH 6.0, concentration 1007 ppm; type: functional, organism-based
Pseudomonas aeruginosa [8] = tested on: Pseudomonas aeruginosa
Staphylococcus aureus [9] = test: Sterilization time for contact germicidal efficiency (CGE) of salt was tested against at Staphylococcus aureus at pH 8.0, concentration 1042 ppm; type: functional, organism-based
Streptococcus pyogenes [10] = tested on: Streptococcus pyogenes
Pseudomonas aeruginosa [11] = test: Sterilization time for contact germicidal efficiency (CGE) of salt was tested against at Pseudomonas aeruginosa at pH 6.0, concentration 1007 ppm; type: functional, organism-based
Pseudomonas aeruginosa [12] = test: Sterilization time for contact germicidal efficiency (CGE) of salt was tested against at Pseudomonas aeruginosa at pH 7.0, concentration 1031 ppm; type: functional, organism-based
Pseudomonas aeruginosa [13] = test: Sterilization time for contact germicidal efficiency (CGE) of salt was tested against at Pseudomonas aeruginosa at pH 8.0, concentration 1042 ppm; type: functional, organism-based
Streptococcus pyogenes [14] = test: Sterilization time for contact germicidal efficiency (CGE) of salt was tested against at Streptococcus pyogenes at pH 7.0, concentration 1042.1 ppm; type: functional
In short: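 Streptococcus pyogenes ATCC 19615 overnight culture, 5 × 10^6 cfu/mL; 0.2 mL into 5 mL test solution of salt in buffer, left 30 min at room temperature beforehand. At timed intervals (0.5 to 30 min), a 3-mm loop was transferred to sterile nutrient broth and incubated at 37 °C for 7 days. Sterilization time is the shortest interval without growth; buffer-only and viability controls were run.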

Pseudomonas aeruginosa [15] = test: Sterilization time for contact germicidal efficiency (CGE) of salt was tested against at Pseudomonas aeruginosa at pH 7.0, concentration 1042.1 ppm; type: functional
In short: (§1)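 Test solutions of the quaternary salt in buffer stood 30 min at room temperature. 0.2 mL of overnight broth culture was added to 5 mL of solution. Inocula: S. aureus ATCC 6538 6-8 × 10^6 cfu/mL, P. aeruginosa ATCC 9027 12-13 × 10^6/mL, S. pyogenes ATCC 19615 5 × 10^6 cfu/mL. At 0.5-30 min intervals a loop was subcultured into nutrient broth and incubated 7 days at 37 °C. Sterilization time is the first interval giving no growth.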

Staphylococcus aureus [16] = test: Sterilization time for contact germicidal efficiency (CGE) of salt was tested against Staphylococcus aureus at pH 7.0, concentration 1042.1 ppm; type: functional; in short: as §1

| Compound | MIC (Staphylococcus aureus [1]) | MIC (Bacillus subtilis) | TIME (Streptococcus pyogenes [2]) | MIC (Salmonella typhimurium) | TIME (Staphylococcus aureus [3]) | TIME (Staphylococcus aureus [4]) | TIME (Streptococcus pyogenes [5]) | TIME (Streptococcus pyogenes [6]) | TIME (Staphylococcus aureus [7]) | MIC (Pseudomonas aeruginosa [8]) | TIME (Staphylococcus aureus [9]) | MIC (Streptococcus pyogenes [10]) | TIME (Pseudomonas aeruginosa [11]) | TIME (Pseudomonas aeruginosa [12]) | TIME (Pseudomonas aeruginosa [13]) | Time (Streptococcus pyogenes [14]) | Time (Pseudomonas aeruginosa [15]) | Time (Staphylococcus aureus [16]) |
| --- | --- | --- | --- | --- | --- | --- | --- | --- | --- | --- | --- | --- | --- | --- | --- | --- | --- | --- |
| Hexadecyl-trimethyl-ammonium bromide | < 2 p.p.m. | < 2 p.p.m. | 0.00833 h | 64.3 p.p.m. | 0.00833 h | 0.00833 h | 0.00833 h | 0.00833 h | 0.00833 h | 128 p.p.m. | 0.00833 h | < 2 p.p.m. | 0.00833 h | 0.00833 h | 0.00833 h |  |  |  |
| CCCCCCCCCCCCCC(=O)OC[n+]1ccccc1.[Cl-] |  |  |  |  |  |  |  |  |  |  |  |  |  |  |  | 0.5 min | 1 min | 1 min |

Reference: ChEMBL document CHEMBL1121429, “Soft drugs. 1. Labile quaternary ammonium salts as soft antimicrobials” (J Med Chem, 1980)
